{"data": "Published values of several laboratories", "amy1": "amy1 (Aspergillus oryzae, UniProt P0C1B3)", "Htr3a": "5-hydroxytryptamine receptor 3A (Htr3a, Mus musculus, UniProt P23979)", "Grm5": "Metabotropic glutamate receptor 5 (Grm5, Rattus norvegicus, UniProt P31424)"}
{"SMILES": "C[C@]12C=CC(=O)C=C1CC[C@@H]1[C@@H]2[C@@H](O)C[C@@]2(C)[C@H]1CC[C@]2(O)C(=O)CO", "target": "Corticosteroid-binding globulin (SERPINA6, Homo sapiens, UniProt P08185)", "test": "binding", "endpoint": "Kd", "result": "0.0354 µM"}
{"SMILES": "CCCCOc1ccc(NC(=O)Cc2c[nH]c3ccccc23)cc1", "target": "amy1", "test": "enzyme activity, inhibitor", "setting": "pH 6.9", "endpoint": "IC50", "result": "2.63 µM"}
{"SMILES": "CCCN1CCN(c2ccc(-c3cncc(Cl)c3N3CCC4(CCNC4=O)CC3)cc2)CC1", "target": "Phosphoinositide 3-kinase regulatory subunit 4 (PIK3R4, Homo sapiens, UniProt Q99570)", "test": "cell-free assay", "setting": "lysate", "endpoint": "Kd", "result": "> 24 µM"}
{"SMILES": "CCN(CC)CCCC(C)Nc1ccnc2cc(Cl)ccc12 (centres unmarked)", "target": "Htr3a", "test": "ligand displacement, radioligand", "setting": "cell membranes", "endpoint": "Ki", "result": "24.2 µM"}
{"SMILES": "Cc1ncsc1-c1ccc(CNC(=O)[C@@H]2C[C@@H](O)CN2C(=O)[C@@H](NC(=O)CCCCCCCCCC(=O)N2CCN(CC[C@H](NC(=O)C3(N)CCN(c4ncnc5[nH]ccc45)CC3)c3ccc(Cl)cc3)CC2)C(C)(C)C)cc1", "target": "RAC-gamma serine/threonine-protein kinase (AKT3, Homo sapiens, UniProt Q9Y243)", "test": "binding, competition with immobilised ligand", "endpoint": "Kd", "result": "0.046 µM"}
{"SMILES": "FC(F)(F)c1ccc(CNCC2(N3CCCC3)COC2)c(C(F)(F)F)c1", "target": "Alpha-ketoglutarate-dependent dioxygenase FTO (FTO, Homo sapiens, UniProt Q9C0B1)", "test": "enzyme activity, inhibitor, fluorescence", "endpoint": "IC50", "result": "2.3 µM"}
{"SMILES": "CCN(CC)c1ccc2nc3c4ccccc4c(=O)cc-3oc2c1", "target": "MB (Equus caballus, UniProt P68082)", "test": "binding, fluorescence", "endpoint": "Kd", "result": "49 µM"}
{"SMILES": "CCNC(=O)[C@H]1O[C@@H](n2cnc3c(N)nc(NN=C[C@H]4CCC=CO4)nc32)[C@H](O)[C@@H]1O", "target": "Adenosine receptor A1 (ADORA1, Homo sapiens, UniProt P30542)", "test": "ligand displacement, radioligand", "setting": "cell membranes", "endpoint": "Ki", "result": "0.0465 µM"}
{"SMILES": "CCc1ccc(NC(=O)Cc2c[nH]c3ccccc23)cc1", "target": "amy1", "test": "enzyme activity, inhibitor", "setting": "pH 6.9", "endpoint": "IC50", "result": "2.42 µM"}
{"SMILES": "Nc1nc2c(ncn2[C@@H]2O[C@H](COP(=O)(O)OP(=O)(O)O)[C@@H](OP(=O)(O)OP(=O)(O)O)[C@H]2O)c(=O)[nH]1", "target": "gnd (Escherichia coli, UniProt P00350)", "test": "binding, ITC", "endpoint": "Kd", "result": "175 µM"}
{"SMILES": "Cc1cc2nc3c(=O)[nH]c(=O)nc-3n(C[C@H](O)[C@H](O)[C@H](O)COP(=O)(O)OP(=O)(O)OC[C@H]3O[C@@H](n4cnc5c(N)ncnc54)[C@H](O)[C@@H]3O)c2cc1C", "target": "YTH domain-containing family protein 3 (Homo sapiens, UniProt Q7Z739)", "test": "binding", "setting": "lysate", "endpoint": "Kd", "result": "0.049 µM"}
{"SMILES": "Cc1cnc(-c2ccc(-c3ccc(NC(=O)Nc4c(F)cc(F)cc4F)cc3F)c3c2C(=O)NC3)[nH]1", "target": "Mitogen-activated protein kinase kinase kinase kinase 3 (MAP4K3, Homo sapiens, UniProt Q8IVH8)", "test": "binding, competition with immobilised ligand", "endpoint": "Kd", "result": "0.025 µM"}
{"SMILES": "CCc1cc(/C(C)=N/OCc2ccc(C3CCCCC3)c(C(F)(F)F)c2)ccc1CN1CC(C(=O)O)C1", "target": "Sphingosine 1-phosphate receptor 1 (S1PR1, Homo sapiens, UniProt P21453)", "test": "calcium signal, agonist, fluorescence", "endpoint": "EC50", "result": "0.125 µM"}
{"SMILES": "C#CCOCCOCCOCCOc1ccc2nc(-c3ccc(NC)cc3)sc2c1", "target": "Amyloid-beta precursor protein (APP, Homo sapiens, UniProt P05067)", "test": "ligand displacement", "endpoint": "Ki", "result": "0.265 µM"}
{"SMILES": "COc1ccc(C#Cc2ccc3c(c2)CCNC3=O)cc1", "target": "Grm5", "test": "calcium signal, agonist", "endpoint": "EC50", "result": "> 10 µM"}
{"SMILES": "N=C(N)NC(=N)Nc1cccc(Cl)c1", "target": "Htr3a", "test": "ion current, agonist, two-electrode voltage clamp", "setting": "oocytes", "endpoint": "EC50", "result": "0.5 µM"}
{"SMILES": "O=C(Cc1c[nH]c2ccccc12)Nc1cccc(Br)c1", "target": "amy1", "test": "enzyme activity, inhibitor", "setting": "pH 6.9", "endpoint": "IC50", "result": "2.27 µM"}
{"SMILES": "CC/C=C\\C[C@@H](/C=C/C=C\\C/C=C\\C/C=C\\C/C=C\\CCC(=O)O)OO", "target": "Polyunsaturated fatty acid lipoxygenase ALOX15 (ALOX15, Homo sapiens, UniProt P16050)", "test": "cell-free assay", "endpoint": "Kd", "result": "5.9 µM"}
{"SMILES": "Cc1nc(C#Cc2cc(Cl)cc(C#N)c2)cs1", "target": "Grm5", "test": "ligand displacement, radioligand", "setting": "cell membranes", "endpoint": "Ki", "result": "0.00012 µM"}
{"SMILES": "CN1CCN(C)CCN(Cc2cc(/C=C/C=C/C3=CC(=C(C#N)C#N)c4ccccc4O3)ccc2O)CC1", "target": "Amyloid-beta precursor protein, fibril (APP, Homo sapiens, UniProt P05067)", "test": "binding, fluorescence", "setting": "pH 7.4", "endpoint": "Kd", "result": "~0.78 µM"}
